Data on nine molecules can be found in ChEMBL document CHEMBL1255221, “Synthesis and evaluation of selected key methyl ether derivatives of vancomycin aglycon” (2010).

Holding throughout (assay type): functional
One assay deals with Staphylococcus aureus. The experiment in a line: Antimicrobial activity against Staphylococcus aureus ATCC 25923.
For assay [1], the system named is Enterococcus faecalis. The experiment in a line: Antimicrobial activity against vancomycin A-resistant Enterococcus faecalis BM 4166. Put shortly:
(§1)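 MIC measured in a microtiter plate-based antimicrobial assay, in μg/mL. VanA E. faecalis BM4166 is vancomycin- and teicoplanin-resistant; VanB E. faecalis ATCC 51299 is vancomycin-resistant and teicoplanin-sensitive. Both strains carry a vancomycin-inducible resistance pathway, switching from D-Ala-D-Ala to D-Ala-D-Lac cell-wall precursors on glycopeptide exposure.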

Assay [2] relates to Enterococcus faecalis. The experiment in a line: Antimicrobial activity against vancomycin B-resistant Enterococcus faecalis ATCC 51299. Put shortly:
as §1

Usually MIC stands for the lowest concentration found to suppress growth. A lower MIC goes with a more susceptible organism.

Converted amounts (≈) assume the structure as drawn. Where only a bound is given, the exact number is not on record here.

With `CN[C@@H](CC(C)C)C(=O)N[C@H]1C(=O)N[C@@H](CC(N)=O)C(=O)N[C@H]2C(=O)N[C@H]3C(=O)N[C@H](C(=O)N[C@@H](C(=O)O)c4cc(O)cc(O)c4-c4cc3ccc4O)[C@H](O)c3ccc(c(Cl)c3)Oc3cc2cc(c3O[C@@H]2O[C@H](CO)[C@@H](O)[C@H](O)[C@H]2O[C@H]2C[C@](C)(NCc3ccc(-c4ccc(Cl)cc4)cc3)[C@H](O)[C@H](C)O2)Oc2ccc(cc2Cl)[C@H]1O`, the MIC against Staphylococcus aureus is 0.03 µg/mL (≈ 0.0182 µM); against Enterococcus faecalis [1], 10 µg/mL (≈ 6.06 µM); with Enterococcus faecalis [2], 0.03 µg/mL (≈ 0.0182 µM).
Consider `CN[C@H](CC(C)C)C(=O)N[C@H]1C(=O)N[C@@H](CC(N)=O)C(=O)N[C@H]2C(=O)N[C@H]3C(=O)N[C@H](C(=O)N[C@@H](C(=O)OC)c4cc(OC)cc(OC)c4-c4cc3ccc4OC)[C@H](O)c3ccc(c(Cl)c3)Oc3cc2cc(c3OC)Oc2ccc(cc2Cl)[C@H]1O`, for which the MIC turned out to be 1.25 µg/mL (≈ 1.03 µM) against Staphylococcus aureus, 40 µg/mL (≈ 32.9 µM) against Enterococcus faecalis [1] and 1.25 µg/mL (≈ 1.03 µM) against Enterococcus faecalis [2].
Regarding `CN[C@H](CC(C)C)C(=O)N[C@H]1C(=O)N[C@@H](CC(N)=O)C(=O)N[C@H]2C(=O)N[C@H]3C(=O)N[C@H](C(=O)N[C@@H](C(=O)O)c4cc(OC)cc(OC)c4-c4cc3ccc4O)[C@H](O)c3ccc(c(Cl)c3)Oc3cc2cc(c3O)Oc2ccc(cc2Cl)[C@H]1O`, the MIC against Staphylococcus aureus worked out at 10 µg/mL (≈ 8.53 µM); in the assay with Enterococcus faecalis [1] it was 640 µg/mL (≈ 546 µM); in the assay on Enterococcus faecalis [2], 120 µg/mL (≈ 102 µM).
In the same order, the values of `CN[C@H](CC(C)C)C(=O)N[C@H]1C(=O)N[C@@H](CC(N)=O)C(=O)N[C@H]2C(=O)N[C@H]3C(=O)N[C@H](C(=O)N[C@@H](C(=O)O)c4cc(OC)cc(O)c4-c4cc3ccc4OC)[C@H](O)c3ccc(c(Cl)c3)Oc3cc2cc(c3O)Oc2ccc(cc2Cl)[C@H]1O` are 10 µg/mL (≈ 8.53 µM), 640 µg/mL (≈ 546 µM) and 120 µg/mL (≈ 102 µM).
In the same order, the values of `CN[C@H](CC(C)C)C(=O)N[C@H]1C(=O)N[C@@H](CC(N)=O)C(=O)N[C@H]2C(=O)N[C@H]3C(=O)N[C@H](C(=O)N[C@H](C(=O)O)c4cc(O)cc(O)c4-c4cc3ccc4O)[C@H](O)c3ccc(c(Cl)c3)Oc3cc2cc(c3O)Oc2ccc(cc2Cl)[C@H]1O` [VANCOMYCIN AGLYCON] are 0.6 µg/mL (≈ 0.525 µM), greater than 100 µg/mL and greater than 40 µg/mL.
As for `CN[C@H](CC(C)C)C(=O)N[C@H]1C(=O)N[C@@H](CC(N)=O)C(=O)N[C@H]2C(=O)N[C@H]3C(=O)N[C@H](C(=O)N[C@@H](C(=O)O)c4cc(OC)cc(OC)c4-c4cc3ccc4OC)[C@H](O)c3ccc(c(Cl)c3)Oc3cc2cc(c3O)Oc2ccc(cc2Cl)[C@H]1O`, the figures for the MIC with Enterococcus faecalis [1] and with Enterococcus faecalis [2] were 640 µg/mL (≈ 540 µM) and 10 µg/mL (≈ 8.43 µM), respectively.
On to `CN[C@H](CC(C)C)C(=O)N[C@H]1C(=O)N[C@@H](CC(N)=O)C(=O)N[C@H]2C(=O)N[C@H]3C(=O)N[C@H](C(=O)N[C@H](C(=O)O)c4cc(O)cc(O)c4-c4cc3ccc4O)[C@H](O)c3ccc(c(Cl)c3)Oc3cc2cc(c3O[C@@H]2O[C@H](CO)[C@@H](O)[C@H](O)[C@H]2O[C@H]2C[C@](C)(N)[C@H](O)[C@H](C)O2)Oc2ccc(cc2Cl)[C@H]1O` [VANCOMYCIN], for which the MIC in the assay with Enterococcus faecalis [1] amounted to 2000 µg/mL (≈ 1380 µM); in the assay with Enterococcus faecalis [2] it was 120 µg/mL (≈ 82.8 µM).
In the case of `CN[C@H](CC(C)C)C(=O)N[C@H]1C(=O)N[C@@H](CC(N)=O)C(=O)N[C@H]2C(=O)N[C@H]3C(=O)N[C@H](C(=O)N[C@@H](C(=O)O)c4cc(O)cc(O)c4-c4cc3ccc4O)[C@H](O)c3ccc(c(Cl)c3)Oc3cc2cc(c3OC)Oc2ccc(cc2Cl)[C@H]1O`, the values for the MIC in the assay on Staphylococcus aureus, in the assay on Enterococcus faecalis [1] and in the assay with Enterococcus faecalis [2] were 1.25 µg/mL (≈ 1.08 µM), 240 µg/mL (≈ 207 µM) and 40 µg/mL (≈ 34.5 µM), respectively.
For `CN[C@H](CC(C)C)C(=O)N[C@H]1C(=O)N[C@@H](CC(N)=O)C(=O)N[C@H]2C(=O)N[C@H]3C(=O)N[C@H](C(=O)N[C@@H](C(=O)O)c4cc(OC)cc(OC)c4-c4cc3ccc4OC)[C@H](O)c3ccc(c(Cl)c3)Oc3cc2cc(c3OC)Oc2ccc(cc2Cl)[C@H]1O`, the MIC with Staphylococcus aureus was determined as 1.25 µg/mL (≈ 1.04 µM); in the assay on Enterococcus faecalis [1], 80 µg/mL (≈ 66.7 µM); with Enterococcus faecalis [2], 2.5 µg/mL (≈ 2.08 µM).
